Assay results published in ChEMBL document CHEMBL1641421, “Synthesis of novel 5-amino-thiazolo[4,5-d]pyrimidines as E. coli and S. aureus SecA inhibitors” (Bioorg Med Chem, 2011).
Active and inactive are the calls of the source. The rule behind the calls is not given here.

Key:
[1] = Inhibition of intrinsic ATPase activity of Escherichia coli SecA expressed in Escherichia coli BL21.19 cells assessed as hydrolysis of ATP after 2 hrs by malachite green colorimetric method
Procedure, shortened: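 Recombinant His-tagged ecSecA at 0.5 µM (50 µg/ml) was incubated at 37 °C with 100 µM ATP and compound (0–200 µM) for 2 h. Buffer was 50 mM Tris–HCl, 50 mM KCl, 5 mM MgCl2, 0.4 mg/ml BSA, pH 8.0. Released Pi was read with malachite green (20 min rt, 660 nm). Rates were taken relative to no-compound, and IC50 was fitted by nonlinear regression from three independent experiments.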

Escherichia coli [2] = test: Mixed-type inhibition of ATPase activity of Escherichia coli SecA expressed in Escherichia coli BL21.19 cells assessed as hydrolysis of ATP after 2 hrs using MM equation at 25 to 200 uM by malachite green colorimetric method
[3] = Inhibition of ATPase activity of Escherichia coli SecA expressed in Escherichia coli BL21.19 cells assessed as hydrolysis of ATP after 2 hrs using Dixon plot analysis by malachite green colorimetric method
Escherichia coli [4] = test: Inhibition of intrinsic ATPase activity of Escherichia coli SecA expressed in Escherichia coli BL21.19 cells assessed as hydrolysis of ATP at 200 uM after 2 hrs by malachite green colorimetric method
Procedure, shortened: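 Single-concentration screen: compound at 200 µM with His-tagged ecSecA at 0.5 µM (50 µg/ml) and 100 µM ATP, 37 °C, 2 h. Buffer was 50 mM Tris–HCl, 50 mM KCl, 5 mM MgCl2, 0.4 mg/ml BSA, pH 8.0. Free Pi was detected with malachite green reagent (20 min rt, absorbance 660 nm).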

Staphylococcus aureus = test: Inhibition of intrinsic ATPase activity of Staphylococcus aureus SecA expressed in Escherichia coli BL21.19 cells assessed as hydrolysis of ATP after 2 hrs by malachite green colorimetric method; details: dose or concentration not given here
Procedure, shortened: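 His-tagged saSecA1 at 4 µM (400 µg/ml) was incubated at 28 °C for 2 h with 100 µM ATP. Buffer was 50 mM HEPES, 50 mM KCl, 2 mM MgCl2, 0.4 mg/ml BSA, pH 7.5. Liberated Pi was quantified with malachite green (20 min room temperature, 660 nm).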

| SMILES | inhibition (Escherichia coli [4]) | Activity (Escherichia coli [4]) | inhibition (Staphylococcus aureus) | other results |
| --- | --- | --- | --- | --- |
| Nc1nc(-c2ccc(F)cc2)c2sc(N3CCN(C(=O)COc4ccc(Cl)cc4)CC3)nc2n1 | 76% | – | – | IC50 [1]: 135 µM; inhibition (Escherichia coli [2]): Active; Ki [3]: 60 µM |
| COCCNc1nc2nc(N)nc(N3CCOCC3)c2s1 | – | Active | – | – |
| CC(C)(C)OC(=O)N1CCN(c2nc3nc(N)nc(-c4ccc(F)cc4)c3s2)CC1 | 50% | – | – | – |
| CC(=O)N1CCN(c2nc(N)nc3nc(-c4ccc(F)cc4)sc23)CC1 | 50% | – | – | – |
| Nc1nc(N2CCOCC2)c2sc(N3CCOCC3)nc2n1 | – | Active | – | – |
| Nc1nc(N2CCOCC2)c2sc(-c3ccc(F)cc3)nc2n1 | – | Active | – | – |
| COCCNc1nc2nc(N)nc(-c3ccc(F)cc3)c2s1 | 50% | – | – | – |
| Nc1nc(N2CCN(C(=O)COc3ccc(Cl)cc3)CC2)c2sc(-c3ccc(F)cc3)nc2n1 | 50% | – | – | – |
| Cc1cccc(NC(=O)N2CCN(c3nc4nc(N)nc(-c5ccc(F)cc5)c4s3)CC2)c1 | 50% | – | 40% | – |
| Nc1nc(N2CCOCC2)c2sc(/C=C/c3ccccc3)nc2n1 | 70% | – | 40% | IC50 [1]: 197 µM |
| Nc1nc(N2CCOCC2)c2sc(C#Cc3ccccc3)nc2n1 | – | Active | 40% | – |
| Nc1nc(-c2ccc(F)cc2)c2sc(N3CCNCC3)nc2n1 | 35% | – | – | – |
| Cc1cccc(NC(=O)N2CCN(c3nc(N)nc4nc(-c5ccc(F)cc5)sc34)CC2)c1 | – | – | 40% | – |
